Cneo AK release: causes C. neoformans cell lysis; 0.2% of 360,000 active; lysis activity, % at 15 µM; adenylate kinase release luminescence, 4 h; normalised: neutral wells 0, clomiphene wells 100;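 active = mean lysis activity across replicates of at least 80%, whatever share of replicates individually reach that level; inactive = mean lysis activity below 80%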
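Signal: Adenylate kinase release luminescence | Assay system: Log-phase Cryptococcus neoformans yeast cells | Input: Cells at 5 × 10^6 per mL | Buffer or medium: Fresh YPD growth medium | Compound: Single dose | Schedule: Static 4 h at 37 °C with compound, 1 h detection | Controls: Clomiphene | Read-out: Luminescence rise reflecting yeast cell lysis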
PglD inh: PglD (C. jejuni) enzyme inhibition; inhibition, % at 12.5 µM; purified PglD enzyme, DTNB colorimetric CoA detection; AID 602405; 0.098% of 360,000 active; in the data active = inhibition above about 16%, passing the limit was not always enough
PGC1a acetyl inh: PGC1a acetylation modulation, inhibitor mode | U2OS PGC1a acetylation, AlphaScreen anti-acetyl-lysine; with virally co-expressed GCN5 acetyltransferase | inhibition, % at 15.6 µM | 0.17% of 350,000 active | AID 651687;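 active = every replicate shows inhibition of at least 40%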;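 also: 0% = neutral control wells and 100% = positive control wells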
Vif inh: blocks HIV Vif function; HEK293T cells, Vif self-association by quenched fluorescence, imaging, 24 h; inhibition, % at 7.49 µM; 0.35% of 340,000 active; AID 602346; in the data active = inhibition above about 50%, passing the limit was not always enough
FGF22 binding: shifts melting point of recombinant human FGF22. Q9HCT0. recombinant FGF22 thermal shift, SYPRO orange fluorescence; percent of sucrose octasulfate shift, DMSO zero. activity (Tm shift, normalised), % at 9.99 µM. 1.5% of 340,000 active. AID 651658;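 active = mean Tm shift, scaled 0 neutral to 100 positive control, at about 1.3% or above, every replicate too, limit read from the data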
Target sequence (Q9HCT0 whole entry, looked up): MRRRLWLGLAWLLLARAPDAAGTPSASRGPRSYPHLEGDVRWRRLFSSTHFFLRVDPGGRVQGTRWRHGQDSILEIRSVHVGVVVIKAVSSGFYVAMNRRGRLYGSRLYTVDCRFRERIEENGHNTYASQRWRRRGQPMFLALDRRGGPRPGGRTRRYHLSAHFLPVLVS
rRNA inh HTS: selective bacterial rRNA inhibition in E. coli; E. coli WT GFP vs humanized-ribosome RFP mutants, fluorescence, 24 h; stronger effect = lower value; DMSO median 0, no signal -100; GFP signal change (wild-type ribosome), % (test concentration not listed); 1.6% of 350,000 active; AID 720706;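 active = significant combined selectivity score with lowered wild-type GFP, culture density cut under 30%, mutant RFP and density less affected; inactive = any of these conditions unmet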
* hit, by the source's call; · = no result given; ! = not confirmed by another sample. Shown are actives, neighbours in structure and some others; about 2.9% of the full set was active somewhere.

SMILES	Cneo AK release	PglD inh	PGC1a acetyl inh	Vif inh	FGF22 binding	rRNA inh HTS
S=C(NCCc1ccccc1)Nc1ccc(Cl)cc1	·	·	·	4	1.5*	-54
CC(C)NC(=O)N(C)C[C@@H]1Oc2ccc(N(C)C)cc2CC(=O)N(C)C[C@@H]1C	·	·	·	·	·	0
O=[N+]([O-])c1cccnc1N1CCN(c2ccccc2F)CC1	·	·	2	2	0	-34*
C[C@@H]1CN([C@@H](C)CO)C(=O)c2cc(NS(=O)(=O)c3ccc(F)cc3)ccc2O[C@H]1CN(C)S(=O)(=O)c1ccccc1	-1	3	6	·	0	-4
CCCC(=O)N1CCN(c2nc3c(OC)ccc(Cl)c3s2)CC1	-1	-1	0	14	0	-36*
COc1ccc2c3c([nH]c2c1)[C@@H](CO)N(Cc1nccs1)CC31CCN(C(=O)C2CCC2)CC1	·	·	·	·	0	3
COc1ccc(NC2=C(C(C)=O)C(c3ccc(OC)c(OC)c3)C(C(C)=O)C(C)(O)C2)cc1 (configuration not stated)	-18	-2	-3	1	·	·
Cc1ccc(S(=O)(=O)N(C)C[C@@H]2Oc3c(NC(=O)Nc4cccc5ccccc45)cccc3C(=O)N([C@@H](C)CO)C[C@H]2C)cc1	65	1	-6	·	1	2
COC(=O)c1ccc(-c2noc(CN(C)CCC3CCCCO3)n2)cc1 (configuration not stated)	·	·	·	0	43*	4
COc1ccc(CNC(=S)Nc2ccc(F)c(Cl)c2)cc1	·	·	-5	-1	1.7*	-38
N#Cc1cc([N+](=O)[O-])ccc1N1CCN(c2ccccc2O)CC1	-3	7	-6	7	-1	-24*
Cc1ccc2nc(N)nnc2c1	·	·	·	5	0	2
O=C(COc1ccccc1/C=C1/NC(=O)NC1=O)Nc1ccccc1	-3	-2	3	-15	0	-26*
O=C(Nc1ccccc1F)N1C[C@H]2[C@@H](c3ccccc31)[C@H](CO)N2C(=O)Cc1cccnc1	-3	-2	-2	·	·	7
COCCSc1nc(N)c(NC(=O)c2ccc(OC)cc2)c(=O)[nH]1	·	·	·	-7	43*	16
N#CCCN1CCN(C2=NC(=O)/C(=C\c3cccs3)S2)CC1	·	·	·	12	44*	10
O=C(C[C@@H]1C=C[C@@H](NC(=O)c2cccc(F)c2)[C@H](CO)O1)Nc1nccs1	31	-2	1	·	0	1
C[C@@H]1CN([C@H](C)CO)C(=O)c2cc(NS(=O)(=O)c3cn(C)cn3)ccc2O[C@H]1CN(C)C(=O)NC1CCCCC1	46	-1	9	·	0	5
O=C(NCC(c1ccco1)N1CCCCC1)c1ccc(NS(=O)(=O)c2ccc(F)cc2)cc1 (configuration not stated)	5	1	0	4	0	-20*
C[C@@H]1CN([C@@H](C)CO)C(=O)c2cc(NC(=O)c3ccccc3)ccc2O[C@@H](C)CCCCO[C@@H]1CN(C)S(=O)(=O)c1ccc(Cl)cc1	2	0	-1	·	0	2
CO[C@H]1CN(C)C(=O)c2cc(NC(C)=O)ccc2OC[C@H](C)N(C(=O)c2ccccc2F)C[C@@H]1C	-2	0	-1	·	1	2
O=S(=O)(/N=C(/Nc1nc2ccccc2s1)c1ccccc1)c1ccc(F)cc1	-5	4	13	-6	·	0
C[C@@H]1CN([C@@H](C)CO)C(=O)c2cc(NC(=O)C3CC3)ccc2O[C@H]1CN(C)CC1CCCCC1	100*	-3	17	·	0	3
COc1ccc(Cn2c(-c3ccc(C)cc3)c[n+]3ccccc23)cc1	18	·	-12	-39	0	-34*
